Test results as given in ChEMBL document CHEMBL4261634, “Design and optimization of 2,3-dihydrobenzo[b][1,4]dioxine propanoic acids as novel GPR40 agonists with improved pharmacokinetic and safety profiles” (Bioorg Med Chem, 2018).
Activity calls are given as the source filed them. The calls are words filed in the database; no cut-off is given here.

Experiments:
[1] = biological target: T1, Cytochrome P450 1A2 (Homo sapiens, UniProt P05177); assay: Inhibition of CYP1A2 (unknown origin); assay type: ADME
T1 sequence (P05177 whole entry): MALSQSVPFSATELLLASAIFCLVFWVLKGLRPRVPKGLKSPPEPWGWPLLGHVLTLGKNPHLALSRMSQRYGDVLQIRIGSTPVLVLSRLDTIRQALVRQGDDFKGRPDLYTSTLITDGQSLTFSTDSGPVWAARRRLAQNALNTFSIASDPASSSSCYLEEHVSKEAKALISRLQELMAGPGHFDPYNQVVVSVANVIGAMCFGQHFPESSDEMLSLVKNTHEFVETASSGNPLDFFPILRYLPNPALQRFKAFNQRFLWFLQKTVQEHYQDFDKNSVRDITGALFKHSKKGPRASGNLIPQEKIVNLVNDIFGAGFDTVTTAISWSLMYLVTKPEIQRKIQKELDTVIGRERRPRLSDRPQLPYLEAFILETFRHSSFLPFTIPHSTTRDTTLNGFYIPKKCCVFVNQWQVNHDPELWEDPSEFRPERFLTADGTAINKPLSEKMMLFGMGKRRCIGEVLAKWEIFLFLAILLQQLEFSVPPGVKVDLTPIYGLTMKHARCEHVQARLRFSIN

[2] = system: Rattus norvegicus; assay: Subacute toxicity in Sprague-Dawley rat assessed as effect on survival rate at 50 to 100 mg/kg, po administered once daily for 2 weeks; assay type: organism-based; details: in vivo, 336 h
In short: (§1)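 SD rats dosed orally once daily for two weeks at 50 mg/kg and 100 mg/kg. Subacute toxicity was assessed over the dosing period from survival rate, behaviour, food intake and organ coefficients.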

[3] = biological target: T2, Free fatty acid receptor 1 (Homo sapiens, UniProt O14842); assay: Agonist activity at human GPR40 expressed in human HEK293 cells assessed as increase in intracellular calcium flux after 10 mins by fluorescence assay; assay type: functional, cell-based
In short: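 Human GPR40 activity read by calcium mobilization to give EC50. Mean ± SD, n = 3.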

[4] = biological target: T3, Solute carrier organic anion transporter family member 1B3 (Homo sapiens, UniProt Q9NPD5); assay: Inhibition of human OATP1B3; assay type: ADME
T3 sequence (Q9NPD5 whole entry): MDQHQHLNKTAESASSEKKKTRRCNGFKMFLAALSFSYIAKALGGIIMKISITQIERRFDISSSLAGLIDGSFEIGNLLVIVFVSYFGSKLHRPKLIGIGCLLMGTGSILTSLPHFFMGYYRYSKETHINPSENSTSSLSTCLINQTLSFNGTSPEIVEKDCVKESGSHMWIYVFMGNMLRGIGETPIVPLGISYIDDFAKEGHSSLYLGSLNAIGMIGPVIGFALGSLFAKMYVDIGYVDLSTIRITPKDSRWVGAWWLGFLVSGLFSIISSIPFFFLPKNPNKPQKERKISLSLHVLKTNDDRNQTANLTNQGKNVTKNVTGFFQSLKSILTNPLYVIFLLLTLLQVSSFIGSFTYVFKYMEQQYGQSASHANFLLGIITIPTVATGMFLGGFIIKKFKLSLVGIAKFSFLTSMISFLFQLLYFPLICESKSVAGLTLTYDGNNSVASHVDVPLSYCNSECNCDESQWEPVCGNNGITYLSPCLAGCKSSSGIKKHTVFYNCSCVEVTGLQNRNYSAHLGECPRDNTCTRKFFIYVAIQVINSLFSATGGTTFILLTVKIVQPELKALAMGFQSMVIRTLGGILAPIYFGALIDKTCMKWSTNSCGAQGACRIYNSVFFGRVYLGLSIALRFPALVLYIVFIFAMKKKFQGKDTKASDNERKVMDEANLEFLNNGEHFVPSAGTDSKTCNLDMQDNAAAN

[5] = AUC (0 to t) in Sprague-Dawley rat at 10 mg/kg, po by LC-ESI-MS analysis; assay type: ADME, organism-based; details: in vivo
In short: (§2)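 SD rats dosed orally (3 or 10 mg/kg) or by intravenous injection (1 mg/kg). Plasma PK parameters derived per route: Cmax, AUC0-t, Tmax, t1/2 and F after oral dosing; CL, AUC0-t, MRT, t1/2 and Vdss after iv dosing. Mean ± SD from three independent experiments (n = 3).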

[6] = biological target: T4, Cytochrome P450 2B6 (Homo sapiens, UniProt P20813); assay: Inhibition of CYP2B6 (unknown origin); assay type: ADME
T4 sequence (P20813 whole entry): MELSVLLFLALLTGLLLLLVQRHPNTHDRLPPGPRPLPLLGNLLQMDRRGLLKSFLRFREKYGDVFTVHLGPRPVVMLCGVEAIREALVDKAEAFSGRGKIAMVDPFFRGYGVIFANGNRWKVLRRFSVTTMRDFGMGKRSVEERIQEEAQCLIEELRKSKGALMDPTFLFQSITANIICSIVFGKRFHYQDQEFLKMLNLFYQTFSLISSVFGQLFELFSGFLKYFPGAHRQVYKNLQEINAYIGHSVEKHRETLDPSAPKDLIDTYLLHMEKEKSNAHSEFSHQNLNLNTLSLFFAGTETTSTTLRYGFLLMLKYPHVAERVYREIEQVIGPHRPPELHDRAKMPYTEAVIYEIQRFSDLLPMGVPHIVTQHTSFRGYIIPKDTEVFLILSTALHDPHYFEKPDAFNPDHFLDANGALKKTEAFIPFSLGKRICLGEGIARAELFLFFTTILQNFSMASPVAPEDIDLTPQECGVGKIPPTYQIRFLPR

[7] = Clearance in Sprague-Dawley rat at 1 mg/kg, iv by LC-ESI-MS analysis; assay type: ADME, organism-based; details: in vivo; in short: as §2
[8] = biological target: T2, Free fatty acid receptor 1; assay: Agonist activity at human GPR40 expressed in human HEK293 cells assessed as increase in intracellular calcium flux after 10 mins by fluorescence assay relative to linoleic acid; assay type: functional, cell-based
In short: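 Human GPR40 activity read by calcium mobilization to give EC50. Emax expressed relative to linoleic acid as 100%. Mean ± SD, n = 3.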

[9] = Elimination half life in Sprague-Dawley rat at 3 mg/kg, po by LC-ESI-MS analysis; assay type: ADME, organism-based; details: in vivo, read-out: beta t1/2 (converted); in short: as §2
[10] = Cmax in Sprague-Dawley rat at 3 mg/kg, po by LC-ESI-MS analysis; assay type: ADME, organism-based; parameters: dose 3 mg/kg, route oral; details: in vivo; in short: as §2
[11] = system: Salmonella typhimurium; assay: Mutagenicity in Salmonella typhimurium by Ames test; assay type: toxicity, organism-based; details: salmonella enterica subsp. enterica serovar typhimurium
[12] = system: Rattus norvegicus; assay: Antidiabetic activity in Sprague-Dawley rat assessed as reduction in blood glucose AUC (0 to 60 mins) at 10 to 20 mg/kg, po administered 60 mins prior to glucose challenge by OGTT; assay type: functional, organism-based
In short: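 OGTT in SD rats: compound given orally 60 min before a 3.0 g/kg glucose challenge. Blood glucose followed over time, and AUC0-60min or AUC0-120min calculated versus vehicle group. Mean ± SD, n = 8.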

[13] = biological target: ATP-binding cassette sub-family C member 2 (Homo sapiens, UniProt Q92887); assay: Inhibition of human MRP2
[14] = Volume of distribution at steady state in Sprague-Dawley rat at 1 mg/kg, iv by LC-ESI-MS analysis; assay type: ADME, organism-based; details: in vivo, read-out: Vdss; in short: as §2
[15] = system: Rattus norvegicus; assay: Subacute toxicity in Sprague-Dawley rat assessed as effect on behavior at 50 to 100 mg/kg, po administered once daily for 2 weeks; assay type: organism-based; details: in vivo, 336 h; in short: as §1
[16] = biological target: Cytochrome P450 2C9 (Homo sapiens, UniProt P11712); assay: Inhibition of CYP2C9 (unknown origin); assay type: ADME
Cytochrome P450 2C9, sequence (P11712 whole entry): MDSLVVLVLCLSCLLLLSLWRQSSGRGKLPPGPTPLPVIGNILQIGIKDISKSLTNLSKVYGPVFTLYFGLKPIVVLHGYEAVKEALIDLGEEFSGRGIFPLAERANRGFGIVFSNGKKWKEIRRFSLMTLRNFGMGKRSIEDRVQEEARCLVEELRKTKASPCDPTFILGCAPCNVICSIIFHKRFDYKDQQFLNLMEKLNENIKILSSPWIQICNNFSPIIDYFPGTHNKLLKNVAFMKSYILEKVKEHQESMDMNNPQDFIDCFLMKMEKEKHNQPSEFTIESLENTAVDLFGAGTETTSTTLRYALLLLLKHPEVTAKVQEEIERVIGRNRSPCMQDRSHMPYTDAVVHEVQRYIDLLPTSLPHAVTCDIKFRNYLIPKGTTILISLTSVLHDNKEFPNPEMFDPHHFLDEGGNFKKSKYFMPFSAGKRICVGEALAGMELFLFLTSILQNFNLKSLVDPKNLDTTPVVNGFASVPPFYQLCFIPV

T2 sequence (O14842 whole entry): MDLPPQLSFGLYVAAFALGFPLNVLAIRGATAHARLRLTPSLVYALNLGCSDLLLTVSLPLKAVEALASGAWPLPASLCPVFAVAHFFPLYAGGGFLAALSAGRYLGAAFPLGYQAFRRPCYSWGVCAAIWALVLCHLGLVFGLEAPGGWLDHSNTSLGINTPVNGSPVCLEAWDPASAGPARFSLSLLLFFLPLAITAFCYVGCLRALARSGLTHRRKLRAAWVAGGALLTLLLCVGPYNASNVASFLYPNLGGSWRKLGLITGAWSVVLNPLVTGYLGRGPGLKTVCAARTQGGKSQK
ATP-binding cassette sub-family C member 2, sequence (Q92887 whole entry): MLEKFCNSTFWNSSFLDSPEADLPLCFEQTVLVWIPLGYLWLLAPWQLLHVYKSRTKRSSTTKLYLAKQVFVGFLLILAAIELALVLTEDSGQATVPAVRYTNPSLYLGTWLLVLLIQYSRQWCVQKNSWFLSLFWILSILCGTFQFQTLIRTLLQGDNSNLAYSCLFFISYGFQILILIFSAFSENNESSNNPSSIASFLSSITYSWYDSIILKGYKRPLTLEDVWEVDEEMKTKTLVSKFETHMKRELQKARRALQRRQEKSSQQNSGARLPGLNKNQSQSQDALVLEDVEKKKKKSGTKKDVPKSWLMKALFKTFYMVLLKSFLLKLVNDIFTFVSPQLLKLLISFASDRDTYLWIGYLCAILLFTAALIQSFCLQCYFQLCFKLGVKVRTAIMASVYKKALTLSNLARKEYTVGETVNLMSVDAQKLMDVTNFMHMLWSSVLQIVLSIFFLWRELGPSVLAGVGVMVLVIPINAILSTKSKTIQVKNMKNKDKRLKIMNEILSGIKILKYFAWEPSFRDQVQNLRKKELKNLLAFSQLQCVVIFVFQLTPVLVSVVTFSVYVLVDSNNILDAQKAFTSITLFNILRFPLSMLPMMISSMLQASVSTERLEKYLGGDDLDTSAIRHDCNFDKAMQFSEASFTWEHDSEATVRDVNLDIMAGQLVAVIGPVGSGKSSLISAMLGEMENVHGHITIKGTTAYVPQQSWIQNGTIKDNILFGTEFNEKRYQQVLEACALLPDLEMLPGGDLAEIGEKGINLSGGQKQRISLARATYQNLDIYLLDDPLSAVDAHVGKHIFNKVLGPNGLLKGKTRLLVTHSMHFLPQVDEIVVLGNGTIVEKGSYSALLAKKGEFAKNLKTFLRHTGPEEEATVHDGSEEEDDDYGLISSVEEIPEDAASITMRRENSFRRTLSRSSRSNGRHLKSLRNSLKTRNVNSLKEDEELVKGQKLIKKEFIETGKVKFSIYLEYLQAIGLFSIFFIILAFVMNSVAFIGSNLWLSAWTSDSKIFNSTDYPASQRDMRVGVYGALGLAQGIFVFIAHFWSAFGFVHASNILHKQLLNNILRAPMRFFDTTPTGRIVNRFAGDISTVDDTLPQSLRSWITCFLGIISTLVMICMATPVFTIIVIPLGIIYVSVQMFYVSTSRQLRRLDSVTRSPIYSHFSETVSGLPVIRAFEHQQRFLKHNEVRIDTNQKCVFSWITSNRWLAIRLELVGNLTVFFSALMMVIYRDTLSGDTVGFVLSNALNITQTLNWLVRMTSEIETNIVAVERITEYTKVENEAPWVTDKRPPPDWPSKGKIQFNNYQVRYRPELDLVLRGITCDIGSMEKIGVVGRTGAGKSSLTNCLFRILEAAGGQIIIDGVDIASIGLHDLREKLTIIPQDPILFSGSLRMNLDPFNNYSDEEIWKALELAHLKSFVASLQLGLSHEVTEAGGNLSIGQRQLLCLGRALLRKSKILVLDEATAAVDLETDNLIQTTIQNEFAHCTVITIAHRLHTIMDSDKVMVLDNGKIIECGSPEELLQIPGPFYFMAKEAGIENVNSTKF

## CC#C[C@@H](CC(=O)O)c1ccc(OC[C@H]2COc3ccc(Cl)cc3O2)cc1
[1]
  IC50: > 100 µM
[2]
  Activity: Non-Toxic
[3]
  EC50: 0.05 µM
[4]
  IC50: 39.5 µM
[5]
  AUC(0-t): 656 µg·h/mL
[6]
  IC50: 84.7 µM
[7]
  clearance: 0.17 mL/min/kg
[8]
  Emax: 86%
[9]
  half-life: 16.1 h
[10]
  Cmax: 9310 ng/mL
[11]
  Activity: Non-Toxic
[12]
  Activity: Active
[13]
  IC50: > 100 µM
[14]
  Vd: 0.182 L/kg
[15]
  Activity: Non-Toxic
[16]
  IC50: 60.5 µM
